Measured values: the RNAGym collection of RNA variant scans (doi:10.1126/science.aae0568)
Variants at the floor of the assay were thinned out.

B1: tRNA (parent)
chain: GUUCCGUUGGCGUAAUGGUAACGCGUCUCCCUCCUAAGGAGAAGACUGCGGGUUCGAGUCCCGUACGGAACG

Variants of: B1
Assay: yeast fitness relative to wild type (ratio to wild type); higher = fitter; tRNA-Arg(CCU), competitive growth, 37 C, YPD
How it was run: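 Genotype frequency changes were the basis for Darwinian fitness relative to wild type. The frequencies came from 100-nucleotide paired-end sequencing of gene amplicons from the start population and each end population of pooled yeast strains with tRNA-Arg(CCU) gene variants at the native locus. Competition ran in YPD at 37°C for 24 hours in six replicates, genotypes needed ≥ 100 starting reads, and estimates < 0.5 were set to 0.5.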

Row | Variant | yeast fitness
1 | G25A A45G G50C | 0.516
2 | G25A A70C | 1.05
3 | G25A C27G C33G G39A C46U C61U A69U | ≤ 0.5
4 | G25A C27G C61G | 0.574
5 | G25A C29A C46G G51A | ≤ 0.5
6 | G25A C29G G48A A69U | ≤ 0.5
7 | G25A C29U A65G | 0.704
8 | G25A C29U C31G C55U G67C | ≤ 0.5
9 | G25A C29U C60A | 0.728
10 | G25A C29U G51C A70U | ≤ 0.5
11 | G25A C30A | 0.836
12 | G25A C30A A45G U64C | 0.984
13 | G25A C30A C34A C49A C62G C66U A70G | 0.712
14 | G25A C30G | 0.636
15 | G25A C30G C34A C49G | ≤ 0.5
16 | G25A C30U A36C | ≤ 0.5
17 | G25A C31A G44C | 0.597
18 | G25A C31G A45U C61U | 0.727
19 | G25A C31U A37C G52C | ≤ 0.5
20 | G25A C31U G38C U54C | 0.654
21 | G25A C31U U47G C55A A57G A65C A70C | ≤ 0.5
22 | G25A C31U U64A | 0.642
23 | G25A C33G A42G G50A G52A | ≤ 0.5
24 | G25A C34A A36C | 0.587

Row | Variant | yeast fitness
25 | G25A C34A A36C G51C | ≤ 0.5
26 | G25A C34A A40U | ≤ 0.5
27 | G25A C34G G67A | ≤ 0.5
28 | G25A C46U C66U | 0.778
29 | G25A C49A G68C | ≤ 0.5
30 | G25A C49G | 0.981
31 | G25A C66G | 0.962
32 | G25A G39A | 0.973
33 | G25A G41A | 0.822
34 | G25A G41A C60G C62G A65G | ≤ 0.5
35 | G25A G41A G52C | ≤ 0.5
36 | G25A G48A A70U | 0.81
37 | G25A G50C | 0.929
38 | G25A G56A A69C | 0.773
39 | G25A G56C | 0.711
40 | G25A G58C A65G | 1.04
41 | G25A U26A | 0.839
42 | G25A U28A C61U G67C | ≤ 0.5
43 | G25A U28C | 0.891
44 | G25A U28G C33G A45C | ≤ 0.5
45 | G25A U28G G58A C66G | 0.61
46 | G25A U32C | 0.832
47 | G25A U35C A43G | ≤ 0.5
48 | G25C A36G G48A | 0.571

Row | Variant | yeast fitness
49 | G25C A37G A43C C55G G68A | ≤ 0.5
50 | G25C A37U | 0.56
51 | G25C A40C C62A | 0.675
52 | G25C A40C G63A | 0.69
53 | G25C A40C G68C | 0.645
54 | G25C A42G G68A | 0.621
55 | G25C A43G C61U | 0.623
56 | G25C A57U | 0.659
57 | G25C A65U | 1.03
58 | G25C C27A | 0.678
59 | G25C C27G C30G C60A | ≤ 0.5
60 | G25C C27G U35C | ≤ 0.5
61 | G25C C27U C61G | 0.502
62 | G25C C29A G48A U53G | ≤ 0.5
63 | G25C C29A G48C C60A | ≤ 0.5
64 | G25C C29A G52A | 0.505
65 | G25C C29A G52A A65G | ≤ 0.5
66 | G25C C29G C33U G39U A57U | ≤ 0.5
67 | G25C C30A | 0.792
68 | G25C C30U C61G | 0.526
69 | G25C C31G C34G G41A C61U A69U | ≤ 0.5
70 | G25C C31G G51C A65U | ≤ 0.5
71 | G25C C31U A69U | 0.77
72 | G25C C31U C46U | 0.684

Row | Variant | yeast fitness
73 | G25C C31U U32A A70G | ≤ 0.5
74 | G25C C33G C61G | ≤ 0.5
75 | G25C C33U C49A U53A G67A | ≤ 0.5
76 | G25C C33U U47G C49U G52C | ≤ 0.5
77 | G25C C34U | 0.558
78 | G25C C34U A40G U54A A65G | 0.582
79 | G25C C34U G41A C49G A69C | ≤ 0.5
80 | G25C C46U G50C | ≤ 0.5
81 | G25C C60U C61A | ≤ 0.5
82 | G25C C61U | 1.1
83 | G25C G41C C46U | 0.579
84 | G25C G44A A69U | 0.622
85 | G25C G48A C60G | ≤ 0.5
86 | G25C G50A C62G | 0.897
87 | G25C G50C | 0.627
88 | G25C G51A U54A | 0.507
89 | G25C U26G C60U C62G U64A A69U | ≤ 0.5
90 | G25C U28A G51A | 0.604
91 | G25C U28C A69U | 0.532
92 | G25C U32G G41A | 0.565
93 | G25C U35C G58C | 0.558
94 | G25C U35C U59A G67U A69C | ≤ 0.5
95 | G25C U53A A57U A65U | ≤ 0.5
96 | G25C U53A C55U | ≤ 0.5

Row | Variant | yeast fitness
97 | G25C U59A | 0.804
98 | G25U A36U G56C A65C G67A | ≤ 0.5
99 | G25U C60G | ≤ 0.5
100 | G25U U64G | 0.788
101 | U26A A36C | ≤ 0.5
102 | U26A A36G A70U | 0.584
103 | U26A A37G C66A | ≤ 0.5
104 | U26A A40C U64G | 0.538
105 | U26A A40U | 0.809
106 | U26A A40U A65C | 0.662
107 | U26A A43U | 0.937
108 | U26A A70U | 0.876
109 | U26A C27A | 0.671
110 | U26A C27A C31U | ≤ 0.5
111 | U26A C27A U54C | ≤ 0.5
112 | U26A C27U U59C A65G | 0.65
113 | U26A C29A A45U G58A | ≤ 0.5
114 | U26A C29A C31G A65C | 0.566
115 | U26A C29G A43G A45U A65U | ≤ 0.5
116 | U26A C30A | 0.768
117 | U26A C30A C34A G48C A70U | ≤ 0.5
118 | U26A C30U A42C C46U A65G | 0.859
119 | U26A C30U C31U A37C G48A | ≤ 0.5
120 | U26A C31A A42G C55G A57C | ≤ 0.5

Row | Variant | yeast fitness
121 | U26A C31A A45U | 0.563
122 | U26A C31G A37G G63A | ≤ 0.5
123 | U26A C31U A57G | 0.742
124 | U26A C33A | 0.689
125 | U26A C34A | 0.592
126 | U26A C34U C49G | ≤ 0.5
127 | U26A C46G | 0.973
128 | U26A C46G C61U | 0.699
129 | U26A C46U G50C U54A | 0.579
130 | U26A C49G | 0.616
131 | U26A C49G G67C | ≤ 0.5
132 | U26A C49U | 0.865
133 | U26A C49U A57U | ≤ 0.5
134 | U26A C49U G56A | 0.706
135 | U26A C55U | 0.65
136 | U26A C60U | 0.744
137 | U26A C66A A70U | ≤ 0.5
138 | U26A G38C G58C U64A | ≤ 0.5
139 | U26A G38C U47A C49A | ≤ 0.5
140 | U26A G39U A45C | ≤ 0.5
141 | U26A G48A C49G A70U | ≤ 0.5
142 | U26A G50U | 0.805
143 | U26A G52A | 0.666
144 | U26A G56A | 1.02

Row | Variant | yeast fitness
145 | U26A G58C | 0.98
146 | U26A G58C C62U | 0.659
147 | U26A G58U | 1.03
148 | U26A G68C A69G | 0.572
149 | U26A U28A C31U G56A C66G | ≤ 0.5
150 | U26A U28A C31U G63C | ≤ 0.5
151 | U26A U28C C30G C62A | ≤ 0.5
152 | U26A U32C U53A | ≤ 0.5
153 | U26A U35G A37U A70G | ≤ 0.5
154 | U26A U59C C66U | 0.564
155 | U26C A36C A45G U54C | ≤ 0.5
156 | U26C A36G A69C | 0.736
157 | U26C A36U | 0.608
158 | U26C A36U A45U G52C A57U | ≤ 0.5
159 | U26C A40G C66U | 0.563
160 | U26C A42G | 1.08
161 | U26C A42G G67U | 0.647
162 | U26C A43C | 0.952
163 | U26C A43G | 1.01
164 | U26C A43U G50A G68A | ≤ 0.5
165 | U26C A45G | 0.966
166 | U26C A45G A69U | 0.647
167 | U26C A45G C55A C66U | 0.701
